Assay results from ChEMBL document CHEMBL1139315, “Search for new pharmacophores for antimalarial activity. Part II: synthesis and antimalarial activity of new 6-ureido-4-anilinoquinazolines” (Bioorg Med Chem, 2009).
Values after ≈ are worked out from the molar mass of the structure shown.

Legend:
Plasmodium falciparum [1] = assay: Antimalarial activity as schizonticidal activity after 48 hrs against chloroquine-sensitive Plasmodium falciparum 3D7; type: functional; settings: 3D7, 48 h
Method in brief: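 3D7 ring stages synchronized with 5% sorbitol; 3% cell suspension at 1% parasitaemia added to duplicate wells of diluted compound (DMSO stock 5 mg/mL, diluted in RPMI). Incubated at 37 °C under CO2 for more than 40 h. Giemsa-stained thin smears counted by light microscopy; MIC = lowest concentration giving 100% inhibition of schizont maturation against untreated control.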

[2] = tested on: Plasmodium yoelii nigeriensis; assay: (§1) Antimalarial activity as reduced parasitaemia against Plasmodium yoelii nigeriensis MDR infected Swiss mice (Mus musculus) at 100 mg/kg peroral dose […]; type: functional; design: scale not given: the % may be the effect or the level left; settings: route oral
Method in brief: (§2)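 Swiss mice (25 g, either sex), five per group, infected with 1 × 10^6 parasitized cells on day 0. Aqueous suspension given orally from day 0 to day 4; vehicle-only group as control. Parasitaemia read from tail-vein thin blood smears, reported as mean % parasitaemia on day 4 and day 7.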

Plasmodium yoelii = assay: Antimalarial activity as reduced parasitaemia against chloroquine-resistant Plasmodium yoelii infected Swiss mice (Mus musculus) at 100 mg/kg peroral dose for 4 days; type: functional; design: scale not given: the % may be the effect or the level left; settings: route oral
[3] = Selectivity index, ratio of CC50 for african green monkey (Cercopithecus aethiops) Vero C1008 cells to IC50 for chloroquine-sensitive Plasmodium falciparum 3D7; type: functional
Method in brief: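 Vero C1008 cells exposed to serially diluted compound, highest 100 µg/mL, for 72 h; MTT read-out; CC50 = concentration killing 50% of cells. SI = CC50/IC50, with IC50 from the SYBR Green I assay on 3D7.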

Plasmodium falciparum [4] = assay: Antimalarial activity after 72 hrs against chloroquine-sensitive Plasmodium falciparum 3D7 infected erythrocytes by MSF assay; type: functional, organism-based; settings: 3D7, 72 h
Method in brief: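 P. falciparum 3D7 kept in RPMI with gentamicin 40 µg/mL, Fungizone 0.25 µg/mL and 10% FBS (pH 7.2) at 37 °C under CO2. Twofold serial dilutions over seven concentrations, top 10–500 ng/mL, duplicate wells; 2.5% haematocrit, 0.5% parasitaemia; 72 h. SYBR Green I in lysis buffer (Tris pH 7.5, EDTA, saponin, Triton X-100), 1 h at room temperature, fluorescence read; IC50 by logit regression.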

[5] = tested on: Plasmodium yoelii nigeriensis; assay: Antimalarial activity as reduced parasitaemia against Plasmodium yoelii nigeriensis MDR infected Swiss mice (Mus musculus) at 100 mg/kg peroral dose for 4 days; type: functional; design: scale not given: the % may be the effect or the level left; settings: route oral; method in brief: as §2
Mus musculus = assay: Toxicity against Plasmodium yoelii nigeriensis MDR infected Swiss mice (Mus musculus) assessed as death at 100 mg/kg, perorally; type: organism-based; design: dose 100 mg/kg, route oral; settings: in vivo, po
[6] = tested on: Plasmodium yoelii nigeriensis; assay: as §1; type: functional; design: scale not given: the % may be the effect or the level left; settings: route oral; method in brief: as §2; remark: listed apart in the source

Structure (SMILES) | MIC (Plasmodium falciparum [1]) | other results
COc1ccc(Nc2ncnc3ccc(NC(=O)Nc4cccc(C(C)=O)c4)cc23)cc1OC | 10 µg/mL (≈ 21.9 µM) | 
O=C(Nc1ccc(Cl)cc1)Nc1ccc2ncnc(Nc3ccc(F)cc3)c2c1 | 0.5 µg/mL (≈ 1.23 µM) | Activity [2]: 9.38%; Activity (Plasmodium yoelii): 1.18%
Cc1ccc(NC(=O)Nc2ccc3ncnc(Nc4ccc(F)cc4)c3c2)cc1Cl | 0.5 µg/mL (≈ 1.19 µM) | Activity [2]: 4.06%; Activity (Plasmodium yoelii): 2.8%
COc1cccc(Nc2ncnc3ccc(NC(=O)Nc4cccc(C(C)=O)c4)cc23)c1 | 10 µg/mL (≈ 23.4 µM) | 
O=C(Nc1ccc(Br)cc1)Nc1ccc2ncnc(Nc3ccc(F)cc3)c2c1 | 10 µg/mL (≈ 22.1 µM) | 
O=C(Nc1cc(Cl)cc(Cl)c1)Nc1ccc2ncnc(Nc3cccc(C(F)(F)F)c3)c2c1 | 10 µg/mL (≈ 20.3 µM) | 
O=C(Nc1ccc(Cl)c(C(F)(F)F)c1)Nc1ccc2ncnc(Nc3cccc(C(F)(F)F)c3)c2c1 | 0.25 µg/mL (≈ 0.475 µM) | Activity [2]: 30.5%; Ratio CC50/IC50 [3]: 1194; IC50 (Plasmodium falciparum [4]): 0.0023 µg/mL (≈ 0.00437 µM); Activity [5]: 10%
COc1cccc(Nc2ncnc3ccc(NC(=O)Nc4cccc(C#N)c4)cc23)c1 | 10 µg/mL (≈ 24.4 µM) | 
COc1cccc(Nc2ncnc3ccc(NC(=O)Nc4ccc(C)c(Cl)c4)cc23)c1 | 0.5 µg/mL (≈ 1.15 µM) | 
Cc1ccc(NC(=O)Nc2ccc3ncnc(Nc4cccc(C(F)(F)F)c4)c3c2)cc1Cl | 10 µg/mL (≈ 21.2 µM) | 
O=C(Nc1ccc(Cl)c(Cl)c1)Nc1ccc2ncnc(Nc3cccc(C(F)(F)F)c3)c2c1 | 0.25 µg/mL (≈ 0.508 µM) | Ratio CC50/IC50 [3]: 69; IC50 (Plasmodium falciparum [4]): 0.013 µg/mL (≈ 0.0264 µM)
Cc1ccc(Nc2ncnc3ccc(NC(=O)Nc4ccc(Br)cc4)cc23)cc1 | 1 µg/mL (≈ 2.23 µM) | 
N#Cc1cccc(NC(=O)Nc2ccc3ncnc(Nc4cccc(C(F)(F)F)c4)c3c2)c1 | 1 µg/mL (≈ 2.23 µM) | 
O=C(Nc1ccc(Cl)cc1)Nc1ccc2ncnc(Nc3cccc(C(F)(F)F)c3)c2c1 | 0.25 µg/mL (≈ 0.546 µM) | Ratio CC50/IC50 [3]: 35.9; IC50 (Plasmodium falciparum [4]): 0.0674 µg/mL (≈ 0.147 µM)
O=C(Nc1ccc(Cl)c(Cl)c1)Nc1ccc2ncnc(Nc3ccc(Cl)cc3)c2c1 | 0.5 µg/mL (≈ 1.09 µM) | 
O=C(Nc1ccc(Cl)c(Cl)c1)Nc1ccc2ncnc(Nc3cccc(F)c3)c2c1 | 0.25 µg/mL (≈ 0.565 µM) | Ratio CC50/IC50 [3]: 221.5; IC50 (Plasmodium falciparum [4]): 0.0245 µg/mL (≈ 0.0554 µM)
O=C(Nc1ccc(Cl)c(C(F)(F)F)c1)Nc1ccc2ncnc(Nc3cccc(F)c3)c2c1 | 0.5 µg/mL (≈ 1.05 µM) | Activity [2]: 14.5%; Activity [5]: 22%
CC(=O)c1cccc(NC(=O)Nc2ccc3ncnc(Nc4ccc(C)cc4)c3c2)c1 | 2 µg/mL (≈ 4.86 µM) | 
COc1ccc(Nc2ncnc3ccc(NC(=O)Nc4ccc(Br)cc4)cc23)cc1OC | 0.5 µg/mL (≈ 1.01 µM) | Activity [2]: 26.5%; Activity [5]: 26.3%
COc1ccc(Nc2ncnc3ccc(NC(=O)Nc4ccc(C)c(Cl)c4)cc23)cc1OC | 0.25 µg/mL (≈ 0.539 µM) | Ratio CC50/IC50 [3]: 449; IC50 (Plasmodium falciparum [4]): 0.0223 µg/mL (≈ 0.0481 µM)
COc1ccc(Nc2ncnc3ccc(NC(=O)Nc4cc(Cl)cc(Cl)c4)cc23)cc1OC | 0.25 µg/mL (≈ 0.516 µM) | Activity [2]: 10.75%; Ratio CC50/IC50 [3]: 36.1; IC50 (Plasmodium falciparum [4]): 0.0832 µg/mL (≈ 0.172 µM); Activity [5]: 23.7%

Structure (SMILES) | MIC (Plasmodium falciparum [1]) | other results
COc1ccc(Nc2ncnc3ccc(NC(=O)Nc4ccc(Cl)cc4)cc23)cc1OC | 0.5 µg/mL (≈ 1.11 µM) | 
COc1ccc(Nc2ncnc3ccc(NC(=O)Nc4ccc(Cl)c(Cl)c4)cc23)cc1 | 2 µg/mL (≈ 4.4 µM) | 
COc1ccc(Nc2ncnc3ccc(NC(=O)Nc4ccc(C(C)=O)cc4)cc23)cc1 | 2 µg/mL (≈ 4.68 µM) | 
N#Cc1cccc(NC(=O)Nc2ccc3ncnc(Nc4cccc(Cl)c4)c3c2)c1 | 0.5 µg/mL (≈ 1.21 µM) | 
O=C(Nc1ccc(Cl)c(Cl)c1)Nc1ccc2ncnc(Nc3cccc(Cl)c3)c2c1 | 0.5 µg/mL (≈ 1.09 µM) | 
O=C(Nc1ccc(Br)cc1)Nc1ccc2ncnc(Nc3cccc(C(F)(F)F)c3)c2c1 | 2 µg/mL (≈ 3.98 µM) | Activity [5]: 50.4%; Activity (Mus musculus): Toxic
O=C(Nc1ccc(Br)cc1)Nc1ccc2ncnc(Nc3ccccc3)c2c1 | 0.25 µg/mL (≈ 0.576 µM) | Ratio CC50/IC50 [3]: 132.5; IC50 (Plasmodium falciparum [4]): 0.173 µg/mL (≈ 0.399 µM)
O=C(Nc1ccc(Cl)cc1)Nc1ccc2ncnc(Nc3ccccc3)c2c1 | 1 µg/mL (≈ 2.57 µM) | 
COc1ccc(Nc2ncnc3ccc(NC(=O)Nc4ccc(Cl)c(C(F)(F)F)c4)cc23)cc1OC | 0.25 µg/mL (≈ 0.483 µM) | Activity [6]: 99%; Activity [2]: 0.49%; Ratio CC50/IC50 [3]: 345.8; IC50 (Plasmodium falciparum [4]): 0.0182 µg/mL (≈ 0.0351 µM); Activity [5]: 0%
COc1ccc(Nc2ncnc3ccc(NC(=O)Nc4cccc(C#N)c4)cc23)cc1 | 2 µg/mL (≈ 4.87 µM) | 
Cc1ccc(Nc2ncnc3ccc(NC(=O)Nc4cccc(C#N)c4)cc23)cc1 | 10 µg/mL (≈ 25.4 µM) | 
Cc1ccc(Nc2ncnc3ccc(NC(=O)Nc4ccc(C)c(Cl)c4)cc23)cc1 | 0.5 µg/mL (≈ 1.2 µM) | Activity [2]: 10.82%; Activity (Plasmodium yoelii): 3.38%
Cc1ccc(Nc2ncnc3ccc(NC(=O)Nc4ccc(Cl)c(Cl)c4)cc23)cc1 | 1 µg/mL (≈ 2.28 µM) | 
O=C(Nc1ccc(Cl)c(Cl)c1)Nc1ccc2ncnc(Nc3ccccc3)c2c1 | 10 µg/mL (≈ 23.6 µM) | 
N#Cc1cccc(NC(=O)Nc2ccc3ncnc(Nc4cccc(F)c4)c3c2)c1 | 0.5 µg/mL (≈ 1.26 µM) | Activity [5]: 46.4%; Activity (Mus musculus): Toxic
O=C(Nc1ccc(Cl)cc1)Nc1ccc2ncnc(Nc3cccc(Cl)c3)c2c1 | > 10 µg/mL | 
COc1ccc(Nc2ncnc3ccc(NC(=O)Nc4ccc(Br)cc4)cc23)cc1 | 1 µg/mL (≈ 2.15 µM) | 
Cc1ccc(NC(=O)Nc2ccc3ncnc(Nc4ccccc4)c3c2)cc1Cl | 1 µg/mL (≈ 2.48 µM) | 
Cc1ccc(NC(=O)Nc2ccc3ncnc(Nc4cccc(F)c4)c3c2)cc1Cl | 0.25 µg/mL (≈ 0.593 µM) | Ratio CC50/IC50 [3]: 76.6; IC50 (Plasmodium falciparum [4]): 0.147 µg/mL (≈ 0.348 µM)
O=C(Nc1ccc(Br)cc1)Nc1ccc2ncnc(Nc3ccc(Cl)cc3)c2c1 | 1 µg/mL (≈ 2.13 µM) | 
O=C(Nc1ccc(Cl)cc1)Nc1ccc2ncnc(Nc3cccc(F)c3)c2c1 | 0.5 µg/mL (≈ 1.23 µM) | Activity [6]: 99%; Activity [2]: 0.03%; Activity [5]: 0%

Structure (SMILES) | MIC (Plasmodium falciparum [1]) | other results
COc1ccc(Nc2ncnc3ccc(NC(=O)Nc4ccc(Cl)c(Cl)c4)cc23)cc1OC | 0.25 µg/mL (≈ 0.516 µM) | Activity [2]: 14%; Ratio CC50/IC50 [3]: 74.5; IC50 (Plasmodium falciparum [4]): 0.0807 µg/mL (≈ 0.167 µM); Activity [5]: 41%
COc1ccc(Nc2ncnc3ccc(NC(=O)Nc4cccc(C#N)c4)cc23)cc1OC | 0.5 µg/mL (≈ 1.14 µM) | Activity [2]: 23.2%; Activity [5]: 13.9%
O=C(Nc1ccc(Br)cc1)Nc1ccc2ncnc(Nc3cccc(F)c3)c2c1 | 0.5 µg/mL (≈ 1.11 µM) | 
O=C(Nc1ccc(Cl)cc1)Nc1ccc2ncnc(Nc3ccc(Cl)cc3)c2c1 | 0.5 µg/mL (≈ 1.18 µM) | 
COc1ccc(Nc2ncnc3ccc(NC(=O)Nc4ccc(C)c(Cl)c4)cc23)cc1 | 0.25 µg/mL (≈ 0.576 µM) | Ratio CC50/IC50 [3]: 114.9; IC50 (Plasmodium falciparum [4]): 0.05 µg/mL (≈ 0.115 µM)
O=C(Nc1ccc(Br)cc1)Nc1ccc2ncnc(Nc3cccc(Cl)c3)c2c1 | 1 µg/mL (≈ 2.13 µM) | 
Cc1ccc(NC(=O)Nc2ccc3ncnc(Nc4ccc(Cl)cc4)c3c2)cc1Cl | 1 µg/mL (≈ 2.28 µM) | 
COc1ccc(Nc2ncnc3ccc(NC(=O)Nc4cccc(C(C)=O)c4)cc23)cc1 | 10 µg/mL (≈ 23.4 µM) | 
Cc1ccc(Nc2ncnc3ccc(NC(=O)Nc4ccc(Cl)cc4)cc23)cc1 | 1 µg/mL (≈ 2.48 µM) | Ratio CC50/IC50 [3]: 126.3; IC50 (Plasmodium falciparum [4]): 0.0771 µg/mL (≈ 0.191 µM)
O=C(Nc1ccc(Cl)c(Cl)c1)Nc1ccc2ncnc(Nc3ccc(F)cc3)c2c1 | 10 µg/mL (≈ 22.6 µM) | 
COc1ccc(Nc2ncnc3ccc(NC(=O)Nc4ccc(Cl)cc4)cc23)cc1 | 0.25 µg/mL (≈ 0.595 µM) | Ratio CC50/IC50 [3]: 435.1; IC50 (Plasmodium falciparum [4]): 0.094 µg/mL (≈ 0.224 µM)
O=C(Nc1cc(Cl)cc(Cl)c1)Nc1ccc2ncnc(Nc3cccc(F)c3)c2c1 | > 10 µg/mL | 
Cc1ccc(NC(=O)Nc2ccc3ncnc(Nc4cccc(Cl)c4)c3c2)cc1Cl | 10 µg/mL (≈ 22.8 µM) | 
CC(=O)c1ccc(NC(=O)Nc2ccc3ncnc(Nc4ccc(C)cc4)c3c2)cc1 | 2 µg/mL (≈ 4.86 µM) | 
N#Cc1cccc(NC(=O)Nc2ccc3ncnc(Nc4ccccc4)c3c2)c1 | 0.5 µg/mL (≈ 1.31 µM) | 
COc1ccc(Nc2ncnc3ccc(NC(=O)Nc4ccc(C(C)=O)cc4)cc23)cc1OC | 10 µg/mL (≈ 21.9 µM) | 
COc1cccc(Nc2ncnc3ccc(NC(=O)Nc4ccc(Br)cc4)cc23)c1 | 2 µg/mL (≈ 4.31 µM) | 
COc1cccc(Nc2ncnc3ccc(NC(=O)Nc4ccc(Cl)c(Cl)c4)cc23)c1 | 2 µg/mL (≈ 4.4 µM) | 
COc1cccc(Nc2ncnc3ccc(NC(=O)Nc4ccc(C(C)=O)cc4)cc23)c1 | > 10 µg/mL | 
COc1cccc(Nc2ncnc3ccc(NC(=O)Nc4ccc(Cl)cc4)cc23)c1 | 0.25 µg/mL (≈ 0.595 µM) | Ratio CC50/IC50 [3]: 378.9; IC50 (Plasmodium falciparum [4]): 0.159 µg/mL (≈ 0.377 µM)
CCN(CC)CCCC(C)Nc1ccnc2cc(Cl)ccc12 (centres undefined) [CHLOROQUINE] | 0.125 µg/mL (≈ 0.391 µM) | 
